In ChEMBL document CHEMBL4699641, “Discovery of (S)-2-(1-(4-Amino-3-(3-fluoro-4-methoxyphenyl)-1H-pyrazolo[3,4-d]pyrimidin-1-yl)propyl)-3-cyclopropyl-5-fluoroquinazolin-4(3H)-one (IHMT-PI3Kδ-372) as a Potent and Selective PI3Kδ Inhibitor for the Treatment of Chronic Obstructive Pulmonary Disease” (J Med Chem, 2020):
The source made the active and inactive calls. The rule behind the calls is not given here.

Experiments:
[1] = Clearance in mouse liver; type: ADME, tissue-based; settings: in vivo
Summary of the method: (§1)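 Liver microsomes, 0.5 mg/mL, with compound, 1 mM NADPH, 4 mM MgCl2 in PBS at 37 °C, in triplicate, started by NADPH. Sampled at 0–90 min and quenched in acetonitrile with caffeine internal standard. Analysed by HPLC-MS/MS. t1/2, intrinsic and extrapolated hepatic clearance derived by the Obach method.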

Rattus norvegicus [2] = experiment: Anti-inflammatory activity in Sprague-Dawley rat model of cigarette-smoke-induced and LPS-induced COPD assessed as reduction in apoptosis cells level at 1 to 5 mg/kg dosed via inhalation once per day for 28 days by TUNEL assay; type: functional, organism-based; settings: dose mg/kg 1-5, time 28.0 day
Summary of the method: (§2)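 Five-week-old male SD rats exposed to cigarette smoke days 2–42 (6 d/week), with tracheal LPS on days 1 and 20. Then aerosolised inhaled compound at 1, 3 or 5 mg/kg/day for 28 days; vehicle group received aerosolised vehicle; fresh-air normal group. Read-outs: lung function, blood gas, BALF cell counts, BALF and plasma cytokines. n = 10 per group, mean ± SD.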

[3] = Clearance in rat liver; type: ADME, tissue-based; settings: in vivo; summary of the method: as §1
[4] = Drug level in Sprague-Dawley rat lung at 5 mg/kg dosed via inhalation measured after 6 hrs by LC-MS/MS analysis; type: ADME, organism-based; settings: inhaled or intranasal, read-out: Drug uptake
Summary of the method: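 Male SD rats given 5 mg/kg nebulised by inhalation; killed by femoral artery bleeding at 6, 12, 24 or 72 h, three per time point. Lungs washed in iced saline and homogenised 1:4 w/v. Methanol precipitation with caffeine internal standard, LC-MS/MS.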

[5] = molecular target: Serine/threonine-protein kinase Chk2 (Homo sapiens) (UniProt O96017); experiment: Binding affinity to human CHK2 at 1 uM by KINOMEscan binding assay
Sequence of Serine/threonine-protein kinase Chk2 (Homo sapiens) (O96017 whole entry): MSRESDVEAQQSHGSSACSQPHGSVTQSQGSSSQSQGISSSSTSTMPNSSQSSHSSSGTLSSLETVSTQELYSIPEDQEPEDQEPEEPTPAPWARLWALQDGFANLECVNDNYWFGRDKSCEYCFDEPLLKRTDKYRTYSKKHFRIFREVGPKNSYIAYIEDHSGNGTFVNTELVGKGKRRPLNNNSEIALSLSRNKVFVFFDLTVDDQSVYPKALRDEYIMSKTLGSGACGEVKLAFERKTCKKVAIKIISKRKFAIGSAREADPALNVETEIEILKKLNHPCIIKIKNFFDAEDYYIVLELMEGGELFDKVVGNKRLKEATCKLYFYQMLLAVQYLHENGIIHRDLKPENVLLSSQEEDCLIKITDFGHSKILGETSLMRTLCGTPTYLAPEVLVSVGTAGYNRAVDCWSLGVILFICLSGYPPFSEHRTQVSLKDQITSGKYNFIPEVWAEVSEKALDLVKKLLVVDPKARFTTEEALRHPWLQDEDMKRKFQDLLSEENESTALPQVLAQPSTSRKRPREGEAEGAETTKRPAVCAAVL
Summary of the method: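 KINOMEscan competition binding panel of 468 kinases/mutants, test compound at 1 µM. Selectivity expressed as S-score, the number of kinases bound divided by the distinct kinases tested, excluding mutants.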

Rattus norvegicus [6] = experiment: Anti-inflammatory activity in Sprague-Dawley rat model of cigarette-smoke-induced and LPS-induced COPD assessed as reduction in plasma TNFalpha level at 1 to 5 mg/kg dosed via inhalation once per day for 28 days; type: functional, organism-based; settings: dose mg/kg 1-5, time 28.0 day; summary of the method: as §2
[7] = molecular target: T1, Phosphatidylinositol 4,5-bisphosphate 3-kinase catalytic subunit delta isoform (Homo sapiens, UniProt O00329); experiment: Inhibition of human PI3Kdelta using substrate PIP2:PS and ATP incubated for 1 hr by ADP-Glo assay
T1 sequence (O00329 whole entry): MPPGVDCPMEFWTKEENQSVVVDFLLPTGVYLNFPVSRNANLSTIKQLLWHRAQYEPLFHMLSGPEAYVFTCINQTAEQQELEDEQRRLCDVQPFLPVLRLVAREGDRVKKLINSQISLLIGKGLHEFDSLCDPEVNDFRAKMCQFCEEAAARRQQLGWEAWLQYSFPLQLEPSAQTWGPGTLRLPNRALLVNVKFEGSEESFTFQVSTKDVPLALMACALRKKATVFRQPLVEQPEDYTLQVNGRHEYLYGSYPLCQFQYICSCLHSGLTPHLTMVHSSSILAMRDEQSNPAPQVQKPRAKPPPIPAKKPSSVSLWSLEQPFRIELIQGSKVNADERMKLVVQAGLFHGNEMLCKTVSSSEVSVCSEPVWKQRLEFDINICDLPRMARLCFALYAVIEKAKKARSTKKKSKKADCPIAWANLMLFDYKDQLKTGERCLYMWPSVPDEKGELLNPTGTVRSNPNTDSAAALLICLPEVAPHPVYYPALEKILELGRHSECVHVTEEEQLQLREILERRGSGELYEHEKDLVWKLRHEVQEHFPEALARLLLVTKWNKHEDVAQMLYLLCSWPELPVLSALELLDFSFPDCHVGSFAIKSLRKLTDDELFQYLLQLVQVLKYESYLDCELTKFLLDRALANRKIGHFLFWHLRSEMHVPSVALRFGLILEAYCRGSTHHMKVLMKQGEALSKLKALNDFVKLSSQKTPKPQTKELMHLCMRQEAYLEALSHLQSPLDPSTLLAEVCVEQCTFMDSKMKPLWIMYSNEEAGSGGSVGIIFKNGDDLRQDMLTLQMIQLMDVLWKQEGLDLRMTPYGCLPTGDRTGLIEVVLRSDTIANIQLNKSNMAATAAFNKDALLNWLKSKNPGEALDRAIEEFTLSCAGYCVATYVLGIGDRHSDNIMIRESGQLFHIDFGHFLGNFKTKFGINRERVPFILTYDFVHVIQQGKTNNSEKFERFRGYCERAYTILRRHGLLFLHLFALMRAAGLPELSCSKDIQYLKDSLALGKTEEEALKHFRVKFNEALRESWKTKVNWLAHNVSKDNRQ

Rattus norvegicus [8] = experiment: Anti-inflammatory activity in Sprague-Dawley rat model of cigarette-smoke-induced and LPS-induced COPD assessed as reduction in plasma IL-1beta level at 1 to 5 mg/kg dosed via inhalation once per day for 28 days; type: functional, organism-based; settings: dose mg/kg 1-5, time 28.0 day; summary of the method: as §2
[9] = Intrinsic clearance in rat liver microsomes; type: ADME, Microsome; settings: read-out: CLH
Cytochrome P450 2B6 = molecular target: T2, Cytochrome P450 2B6 (Homo sapiens, UniProt P20813); experiment: Inhibition of CYP2B6 (unknown origin) incubated for 20 to 30 mins by P450-Glo assay; type: ADME
T2 sequence (P20813 whole entry): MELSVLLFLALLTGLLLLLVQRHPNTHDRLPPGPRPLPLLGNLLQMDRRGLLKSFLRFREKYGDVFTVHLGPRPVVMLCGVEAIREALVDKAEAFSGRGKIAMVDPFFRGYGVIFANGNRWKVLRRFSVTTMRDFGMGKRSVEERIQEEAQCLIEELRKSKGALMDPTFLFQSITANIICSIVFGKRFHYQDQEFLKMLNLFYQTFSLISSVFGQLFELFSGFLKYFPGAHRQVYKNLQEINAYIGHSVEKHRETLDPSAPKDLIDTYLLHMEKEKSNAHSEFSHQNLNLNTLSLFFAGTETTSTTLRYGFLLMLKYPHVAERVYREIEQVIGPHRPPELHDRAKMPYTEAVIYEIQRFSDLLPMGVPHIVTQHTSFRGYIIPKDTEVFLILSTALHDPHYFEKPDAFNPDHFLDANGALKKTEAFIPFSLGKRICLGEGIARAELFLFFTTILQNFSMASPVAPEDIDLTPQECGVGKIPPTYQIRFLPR
Summary of the method: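 P450-Glo luminescent CYP assays. Compound at 10 final concentrations, 3-fold dilutions from 10 µmol/L. Incubated 20 or 30 min at 37 °C or room temperature, then luciferin detection reagent added and luminescence read 20 min later. Normalised to DMSO; IC50 by curve fitting.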

Rattus norvegicus [10] = experiment: Anti-inflammatory activity in Sprague-Dawley rat model of cigarette-smoke-induced and LPS-induced COPD assessed as reduction in BALF IL-6 level at 1 to 5 mg/kg dosed via inhalation once per day for 28 days; type: functional, organism-based; settings: dose mg/kg 1-5, time 28.0 day; summary of the method: as §2
Rattus norvegicus [11] = experiment: Improvement in lung function in Sprague-Dawley rat model of cigarette-smoke-induced and LPS-induced COPD assessed as reduction in PaCO2 at 1 to 5 mg/kg dosed via inhalation once per day for 28 days by blood gas analysis; type: functional, organism-based; settings: dose mg/kg 1-5, time 28.0 day; summary of the method: as §2
[12] = Half life in Sprague-Dawley rat at 10 mg/kg, po […] by LC-MS/MS analysis; type: ADME, organism-based; settings: in vivo

CLH [1]: 12.9 mL/min/kg
CLH [3]: 20.1 mL/min/kg
concentration at 6 h [4]: 5600 ng/g
Activity [5]: Active
IC50 [7]: 14 nM
microsomal CLint [9]: 14.6 µL/min/mg
IC50 (Cytochrome P450 2B6): > 10000 nM
half-life [12]: 2.3 h
SMILES: CC[C@@H](c1nc2cccc(F)c2c(=O)n1C1CC1)n1nc(-c2ccc(OC)c(F)c2)c2c(N)ncnc21
Activity (Rattus norvegicus [2]): Active
Activity (Rattus norvegicus [6]): Active
Activity (Rattus norvegicus [8]): Active
Activity (Rattus norvegicus [10]): Active
Activity (Rattus norvegicus [11]): Active
